L major viab – inhibitors of Leishmania major promastigote growth. Leishmania major promastigotes, resazurin fluorescence viability. inhibition, % at 10 µM. 200,000 tested, 9% active. AID 1063; in the data active = inhibition above about 50%;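 note: promastigotes grown with compound for 44 hours at 28 °C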
Dynein cargo inh – blocks dynein driven cargo transport along microtubules; 3617.4 mouse cells, GR-EGFP nuclear translocation imaging; test concentration mostly 20 µM; stimulated with dexamethasone, 1 µM; hits give low values; z-score, hits read low; 220,000 tested, 0.47% active;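 active = plate z-score of nuclear minus cytoplasmic receptor signal below a set negative limit, without overly bright fluorescence or cell loss, cut at about -3.5 in these data, passing the limit was not always enough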;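 note: z-score of nuclear minus cytoplasmic ring GR-EGFP intensity difference per well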
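medium = tetracycline-free induction medium containing charcoal-stripped FBS | also added = 1.0 µM final dexamethasone stimulus | schedule = 48 h induction, 1 h compound, 30 min dex at 37 °C | technique = fixed, Hoechst-stained cells imaged at 10x for EGFP | measure = GR-EGFP nuclear translocation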
bCat nuc transl – modulators of beta-catenin nuclear translocation. HeLa beta-catenin nuclear translocation, immunofluorescence imaging. nuclear translocation activity, % at 5 µM. 190,000 tested, 0.3% active;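 active = nuclear translocation activity above 50% at 5 µM, with a well cell count of 50 or more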;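 note: per-cell ratio of nuclear to cytoplasmic median beta-catenin stain intensity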
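assay system = human HeLa cells, endogenous beta-catenin | times = compound treatment 24 h, 37°C, 5% CO2 | detection = Anti-beta-catenin immunofluorescence on PFA-fixed, Triton-permeabilized cells, DAPI nuclei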
CHOP inhibitor – blocks CHOP induction under ER stress; CHO-K1 CHOP-promoter luciferase, tunicamycin-induced, 15-18 h; inhibition, % at 10 µM; 220,000 tested, 3.8% active;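 active = compounds that reduced the stress-induced luciferase reporter signal by more than about 70% of percent inhibition, limit read from the data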
MT stabilizer – stabilizes microtubules in HeLa cells | HeLa tubulin immunostaining HCS, 24 h; share of cells brighter than vehicle mean+2SD | % tubulin-high responders, % at 10 µM | 200,000 tested, 0.83% active;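 active = plate Z-score above 3 for both tubulin-high and condensed-nucleus cell shares, with cell loss under 80%, at 10 µM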;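 note: anti alpha tubulin signal scored within the nucleus-defined area of each cell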
Autophagy HCS – autophagy modulation, high-content screen; MEF GFP-LC3 puncta imaging; test concentration mostly 10 µM; calls only at 10 µM (by protocol); 190,000 tested, 0.98% active;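 active = percentage of spot-positive cells more than 3 SD above its plate mean, without a fluorescence outlier flag or 80% toxicity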
Large screens that a line does not name were inactive. Sampled rows, rich in hits. Any-hit rate of the full collection: about 12%.

Cc1nn(-c2ccccc2)c(-c2ccccc2[N+](=O)[O-])c1C(=O)O	none (no result: L major viab, MT stabilizer, Autophagy HCS)
C=CCN1C(=O)C(C)NC1=S (stereo not given)	none (no result: L major viab, MT stabilizer, Autophagy HCS)
COc1ccc(C(=O)Oc2cccc(Nc3ncnc4ccccc34)c2)cc1OC	none
O=C(c1ccc(S(=O)(=O)c2ccccc2Cl)c([N+](=O)[O-])c1)N1CCCCCC1	L major viab 97.8
COc1ccc2[nH]c(N=Nc3ccccc3C)c(O)c2c1	none
COCC(=O)Nc1cc(C(=O)Nc2ccccc2)ccc1Cl	none
COc1ccc(N2CCN(C(=O)c3ccc(S(=O)(=O)N4CCOCC4)cc3)CC2)cc1	none
Cc1cccc(N(C(=O)c2nsc(Cl)c2Cl)C(C(=O)NC2CCCC2)c2ccc(O)cc2)c1 (stereo not given)	L major viab 85
Cc1cc(C)c2ccc(N)nc2c1O	L major viab 99 (no result: CHOP inhibitor)
O=C(NN=C(Cc1ccccc1)Cc1ccccc1)c1ccccc1F	L major viab 64.2
CCn1cc(C(=O)O)c(=O)c2cc(F)c(N3CCN(C(=S)NC(=O)c4ccc(Br)cc4)CC3)cc21	CHOP inhibitor 73
COc1ccc2[nH]c3c(N4CCc5ccccc5C4)ncnc3c2c1	bCat nuc transl 115.4 (no result: L major viab, MT stabilizer, Autophagy HCS)
O=C(NNC(=O)c1cc2cc3ccccc3nc2s1)c1ccc(F)cc1	CHOP inhibitor 89 (no result: bCat nuc transl)
O=C(COC(=O)CC12CC3CC(CC(C3)C1)C2)Nc1ncc(Cl)cc1Cl	CHOP inhibitor 77 (no result: bCat nuc transl)
Oc1c(C(Nc2ccccn2)c2ccccn2)ccc2cccnc12 (stereo not given)	L major viab 100
O=C(NCc1ccccn1)C(=O)N/N=C/c1ccc2c(c1)OCO2	none
CCCN1CCC(=O)N([C@H](CSc2ccc(OC)cc2)c2ccccc2)CC1	none (no result: L major viab, MT stabilizer, Autophagy HCS)
COc1cc2c(cc1Cl)/C(=C\CCN(C)C)c1ccccc1S2	L major viab 100
Cc1cccc(C)c1NC(=O)CSc1nnc(C)n1CC1CCCO1 (stereo not given)	none
COc1ccccc1N(CC(O)Cn1c2ccccc2c2ccccc21)S(=O)(=O)c1ccccc1 (stereo not given)	L major viab 54
COc1cc(C(c2c(C)[nH][nH]c2=O)c2c(C)[nH][nH]c2=O)ccc1OCc1ccc([N+](=O)[O-])cc1	L major viab 98
CCCOP(=O)(OCCC)C(Nc1cccc(C(F)(F)F)c1)c1ccc(C)cc1 (stereo not given)	CHOP inhibitor 90.3
CC(C)CNC(=O)C1CCN(Cc2ccc(OCc3ccccc3)cc2)CC1	none
C=CCSc1nc2c(cnn2-c2ccccc2)c(=O)n1N	none (no result: L major viab, MT stabilizer, Autophagy HCS)
O=C(NN=C1CCCCCCC1)c1ccc2ccccc2n1	none
Nc1cc(=O)[nH]c(SCc2cccc(Cl)c2)n1	none
O=C(/C=C/c1ccccc1)N1c2ccccc2Sc2ccc(C(F)(F)F)cc21	L major viab 97, CHOP inhibitor 70
CC(C)(C)C(=O)NC(Nc1cccc2cccnc12)C(Cl)(Cl)Cl (stereo not given)	L major viab 55
Cc1ccc2c(c1)c1c(n2CC(O)Cn2c(C)nc3ccccc32)/C(=N\O)CCC1 (stereo not given)	L major viab 58, CHOP inhibitor 87
O=C(c1cc2n(n1)C(C(F)(F)F)CC(c1ccc(F)cc1)N2)N1CCCC1 (stereo not given)	none (no result: bCat nuc transl)
O=C(O)CCN1CCOCC1	none
O=C(CSc1nc2ccccc2o1)N/N=C/c1ccc(C(=O)O)cc1	none (no result: L major viab, MT stabilizer, Autophagy HCS)
Cn1c(SCc2c(Cl)cccc2Cl)nc(C(F)(F)F)cc1=O	CHOP inhibitor 82
CN1CCc2nc3sc(C(=O)C45CC6CC(CC(C6)C4)C5)c(N)c3cc2C1	L major viab 96
O=C(O)c1ccccc1/C=N/Nc1ccc(S(=O)(=O)N2CCCC2)cc1[N+](=O)[O-]	none (no result: L major viab, MT stabilizer, Autophagy HCS)
CCc1oc2ccccc2c1C(=O)CCN1CCCCC1	L major viab 74
O=C(NCCN1CCCC1)c1ccccc1Cl	none
Cc1ccc(OCc2nnc(SCC(=O)c3cccc([N+](=O)[O-])c3)n2C)cc1	none
C=CCn1c(SCC(=O)Nc2cc(C)on2)nc2sc3c(c2c1=O)CCCC3	none
O=C(NNC(=O)C1CCN(Cc2cccc(F)c2)CC1)c1cccc(Cl)c1	L major viab 64
N#Cc1ccc(NC(=S)NCCN2CCOCC2)cc1	none
COc1ccc(N2CCN(CC(=O)c3c[nH]c4ccccc34)CC2)cc1	none (no result: L major viab, MT stabilizer, Autophagy HCS)
COc1ccc(Cl)cc1-n1c(C)cc(C(=O)O)c1C	none
CCOC(=O)c1c(CN2CCN(CCO)CC2)n(C)c2cc(Br)c(OC)cc12	L major viab 54
CC1CC(=O)Nc2cc([N+](=O)[O-])ccc2N1 (stereo not given)	none (no result: L major viab, MT stabilizer, Autophagy HCS)
CCOC(=O)c1c(-c2ccc(F)cc2)csc1NC(=O)C1CCCO1 (stereo not given)	CHOP inhibitor 75.0
CCOC(=O)C1(Cc2ccccc2C(F)(F)F)CCN(C2CCC2)CC1	L major viab 61
Nc1nc2ncc(-c3ccsc3)c(N)n2n1	none
COC(=O)/C(=C\c1ccc(O)cc1)c1nc2ccccc2[nH]1	none
Cn1c(=O)oc2cc(S(=O)(=O)N3CCCc4ccccc43)ccc21	none (no result: bCat nuc transl, CHOP inhibitor)
COc1ccc(C(=O)COC(=O)CCn2nnc(-c3cccc(O)c3OC)n2)cc1	none
Cc1ccc(S(=O)(=O)C2CS(=O)(=O)CC2O)cc1 (stereo not given)	none (no result: bCat nuc transl)
Cc1nnc2sc(SCc3ccccc3)nn2c1=O	none
O=C(N/N=C/c1c(O)ccc2ccccc12)c1ccc[n+](CCO)c1	none
O=C(NCCNc1ccc([N+](=O)[O-])cc1C(F)(F)F)c1ccc(F)cc1	L major viab 56
CC(Oc1ccccc1F)C(=O)NCCN1CCCCC1 (stereo not given)	CHOP inhibitor 74
COc1cccc(/C=N/NC(=O)c2ccc(=O)[nH]n2)c1O	none (no result: L major viab, MT stabilizer, Autophagy HCS)
COc1cc(S(=O)(=O)N2CCN(C(=O)c3ccccc3)CC2)c(OC)cc1Br	none
CC(=O)c1ccc(NC(=O)COC(=O)c2c3c(nc4ccccc24)/C(=C\c2cccs2)CCC3)cc1	L major viab 97, CHOP inhibitor 77 (no result: bCat nuc transl)
Cc1c(-c2ccccc2)nc2ccccc2c1C(=O)NCc1cccs1	none
O=C(NCCCn1ccnc1)Nc1ccc(Cl)cc1	L major viab 53
O=C(Oc1ccccc1)c1cccc2cccc(C(=O)Oc3ccccc3)c12	none (no result: L major viab, MT stabilizer, Autophagy HCS)
CC1CCN(C(=O)Nc2cccc(NC(=O)N3CCC(C)CC3)c2)CC1	none
COc1cccc(NC(=O)COC(=O)c2c3c(nc4ccccc24)CCC(C)C3)c1 (stereo not given)	L major viab 54

Bioassay records (PubChem BioAssay)
